# In ChEMBL document CHEMBL2163205 (J Med Chem, 2012):
# Activity calls are given as the source filed them. The calls are words filed in the database; no cut-off is given here.
# Tests used:
# [1] = Fraction unbound in rat serum; format: ADME, cell-free
# Method in brief: (§1)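 Serum or plasma protein binding reported as percentage free. Each value is the mean of at least n = 2 experiments.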
# [2] = target: Cathepsin S (Homo sapiens, UniProt P25774); assay: Inhibition of human recombinant CatS assessed as suppression of enzyme-mediated Z-Val-Val-Arg-AMC cleavage by QFRET assay
# Cathepsin S, sequence (P25774 whole entry): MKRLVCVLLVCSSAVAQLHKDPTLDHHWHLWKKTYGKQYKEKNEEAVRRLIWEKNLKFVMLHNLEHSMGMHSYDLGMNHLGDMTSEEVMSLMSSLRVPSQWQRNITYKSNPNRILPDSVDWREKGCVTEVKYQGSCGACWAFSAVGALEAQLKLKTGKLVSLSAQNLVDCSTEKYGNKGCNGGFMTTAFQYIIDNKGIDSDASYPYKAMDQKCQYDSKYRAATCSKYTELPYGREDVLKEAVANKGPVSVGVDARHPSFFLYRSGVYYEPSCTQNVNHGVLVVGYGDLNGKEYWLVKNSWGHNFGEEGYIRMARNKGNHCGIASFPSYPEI
# Method in brief: (§2)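 Recombinant human Cat S at 0.5 nM final was preincubated with compound for 30 min at room temperature. Z-Val-Val-Arg-AMC (100 μM final) was added in potassium phosphate buffer, pH 6.4, incubated 1 h, then stopped with acetic acid. AMC fluorescence read at ex 360/em 425 nm; IC50 by nonlinear regression.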
# [3] = target: Procathepsin L (Homo sapiens, UniProt P07711); assay: Inhibition of human recombinant CatL assessed as suppression of enzyme-mediated Z-Phe-Arg-AMC cleavage by QFRET assay
# Procathepsin L, sequence (P07711 whole entry): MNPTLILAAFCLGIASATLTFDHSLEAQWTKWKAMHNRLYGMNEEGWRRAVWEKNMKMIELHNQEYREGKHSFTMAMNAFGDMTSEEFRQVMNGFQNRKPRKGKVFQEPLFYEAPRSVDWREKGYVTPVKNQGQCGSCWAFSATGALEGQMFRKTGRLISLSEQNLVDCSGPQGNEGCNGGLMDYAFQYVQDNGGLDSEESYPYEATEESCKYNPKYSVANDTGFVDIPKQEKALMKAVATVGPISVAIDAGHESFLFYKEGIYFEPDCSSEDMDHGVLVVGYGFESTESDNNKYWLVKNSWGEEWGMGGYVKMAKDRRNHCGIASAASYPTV
# Method in brief: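 Recombinant human Cat L at 0.1 nM final was preincubated with compound for 30 min, then Z-Phe-Arg-AMC (10 μM final) was added. QFRET cleavage was run 1 h at room temperature and stopped with acetic acid. Fluorescence read at ex 360/em 425 nm; IC50 by variable-slope nonlinear regression.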
# [4] = Oral bioavailability in Beagle dog at 1.0 mg/kg administered as single dose; conditions: in vivo
# [5] = Aqueous solubility of the compound at pH 7.4; conditions: buffer
# [6] = Volume of distribution at steady state in Beagle dog at 1.0 mg/kg, po and 1.0 mg/kg, iv administered as single dose; format: ADME, organism-based, Canis lupus familiaris; conditions: in vivo, read-out: Vdss
# Method in brief: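 Beagle dogs, fasted. Given single iv dose of 1.0 mg/kg as a solution in 10% DMSO/90% Sorensons and single po dose of 1.0 mg/kg as a suspension in 5% DMSO/95% HPMC/TWEEN. At least two experiments, each with two animals.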
# [7] = Oral bioavailability in Alderley Park Han Wistar rat at 2.0 mg/kg administered as single dose; format: ADME, organism-based; conditions: in vivo
# Method in brief: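 Fed male Alderley Park Han Wistar rats dosed po at 2.0 mg/kg as a suspension in 5% DMSO/95% HPMC/TWEEN; iv reference dose 2.0 mg/kg in 40% DMA/water. Single doses, at least two experiments of two animals each.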
# [8] = Fraction unbound in dog serum; format: ADME, cell-free, Canis lupus familiaris; method in brief: as §1
# [9] = Volume of distribution at steady state in Alderley Park Han Wistar rat at 2.0 mg/kg, po and 2.0 mg/kg, iv administered as single dose; format: ADME, organism-based; conditions: in vivo, read-out: Vdss
# Method in brief: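 Male Alderley Park Han Wistar rats, fed. Given single iv dose of 2.0 mg/kg as a solution in 40% DMA/water and single po dose of 2.0 mg/kg as a suspension in 5% DMSO/95% HPMC/TWEEN. At least two experiments, each with two animals.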
# [10] = target: Cathepsin B (Homo sapiens, UniProt P07858); assay: Inhibition of human recombinant CatB assessed as suppression of enzyme-mediated Z-Arg-Arg-AMC cleavage by QFRET assay
# Method in brief: as §2, with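 “B” for “S”, “Z-Arg-Arg-AMC” for “Z-Val-Val-Arg-AMC”, “Fluorescence” for “AMC fluorescence”, “nm with background correction;” for “nm;”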
# [11] = Fraction unbound in human serum; format: ADME, cell-free; method in brief: as §1
# [12] = Lipophilicity, log D of the compound at pH 7.4; conditions: buffer
# [13] = target: T1, Cathepsin K (Homo sapiens, UniProt P43235); assay: Inhibition of human recombinant CatK assessed as suppression of enzyme-mediated Z-Phe-Arg-AMC cleavage incubated for 1 hrs by QFRET assay
# T1 sequence (P43235 whole entry): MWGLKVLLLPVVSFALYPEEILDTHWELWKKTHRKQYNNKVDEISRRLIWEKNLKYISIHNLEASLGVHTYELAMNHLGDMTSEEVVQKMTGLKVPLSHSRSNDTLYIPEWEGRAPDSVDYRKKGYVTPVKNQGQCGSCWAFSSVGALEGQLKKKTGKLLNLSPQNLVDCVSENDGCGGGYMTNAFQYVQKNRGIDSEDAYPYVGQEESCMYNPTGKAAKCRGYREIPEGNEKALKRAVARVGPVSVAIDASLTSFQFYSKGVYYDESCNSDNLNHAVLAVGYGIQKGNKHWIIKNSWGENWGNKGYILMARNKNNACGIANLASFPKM
# [14] = in vivo; conditions: Alderley Park Han Wistar, rat, plasma, iv, 2 mg/kg
# [15] = Intrinsic clearance in rat liver microsomes assessed as metabolic turnover
# [16] = Half life in Alderley Park Han Wistar rat at 2.0 mg/kg, iv administered as single dose; conditions: in vivo
# [17] = target: T2, Cathepsin K (Canis lupus familiaris, UniProt Q3ZKN1); assay: Inhibition of dog recombinant CatK assessed as suppression of enzyme-mediated Z-Phe-Arg-AMC cleavage by QFRET assay
# T2 sequence (Q3ZKN1 whole entry): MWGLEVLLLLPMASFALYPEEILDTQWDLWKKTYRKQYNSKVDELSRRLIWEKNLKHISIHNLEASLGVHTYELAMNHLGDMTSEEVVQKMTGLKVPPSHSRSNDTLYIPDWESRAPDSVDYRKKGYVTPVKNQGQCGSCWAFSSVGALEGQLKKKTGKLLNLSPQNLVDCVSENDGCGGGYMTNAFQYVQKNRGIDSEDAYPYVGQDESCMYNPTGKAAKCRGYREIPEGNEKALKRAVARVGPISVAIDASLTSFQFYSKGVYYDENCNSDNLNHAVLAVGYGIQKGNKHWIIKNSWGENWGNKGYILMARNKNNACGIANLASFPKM
# Method in brief: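 Recombinant dog Cat K at 0.5 nM final was preincubated with compound for 30 min at room temperature. Z-Phe-Arg-AMC (15 μM final) was added in sodium acetate buffer, pH 5.5, and incubated 1 h at room temperature in the dark, then stopped with 7.5% acetic acid. Fluorescence read at ex 360/em 425 nm; IC50 by nonlinear regression.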
# [18] = tested on: Canis familiaris; assay: In-vivo inhibition of CatK in orally dosed Alderley Park Beagle dog assessed as reduction in CTX-1 level at 0.1 to 2 mg/kg, po qd by ELISA; format: functional, organism-based; conditions: Canis lupus familiaris
# Method in brief: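 Male Alderley Park Beagles (12−14 months, 14−17 kg) gavaged at 0.1, 0.3 or 2.0 mg/kg in 5% DMSO + 95% HPMC/Tween, 5 mL/kg, with dosing started at the same time of day. Jugular blood was clotted ≥1 h at room temperature and serum spun down. Serum CTX-1 was measured by CrossLaps ELISA; points are mean n = 2.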
# [19] = Intrinsic clearance in human liver microsomes assessed as metabolic turnover
# [20] = in vivo; conditions: Beagle, dog, plasma, iv, 1 mg/kg
# [21] = Intrinsic clearance in dog hepatocytes assessed as metabolic turnover measured per 10^6 cells
# [22] = Half life in Beagle dog at 1.0 mg/kg, iv administered as single dose; conditions: in vivo
# [23] = Intrinsic clearance in human hepatocytes assessed as metabolic turnover measured per 10^6 cells
# [24] = Intrinsic clearance in rat hepatocytes assessed as metabolic turnover measured per 10^6 cells; format: ADME, cell-based, Hepatocyte
# Method in brief: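 Intrinsic clearance from in vitro hepatocyte incubation, expressed in μL/min/10⁶ cells. Each value is the mean of at least n = 2 experiments.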
# [25] = species: Homo sapiens; assay: Selectivity ratio of IC50 for human recombinant CatS to IC50 for human recombinant CatK
# Method in brief: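 Quenched-FRET cleavage assays with in-house recombinant human enzymes at 0.5 nM final. Cat K used 50 μM Z-Phe-Arg-AMC at pH 5.5 (acetate/EDTA). Cat S used 100 μM Z-Val-Val-Arg-AMC at pH 6.4 (potassium phosphate). Compounds were preincubated 30 min at RT, then reacted 1 h, stopped with acetic acid and read at ex 360/em 425 nm. Twelve concentrations; IC50s from variable-slope nonlinear regression; ratio Cat S/Cat K.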
# [26] = Fraction unbound at serum; format: ADME, cell-free; method in brief: as §1
Structure (SMILES),fraction unbound [1],IC50 [2] [µM],IC50 [3],bioavailability [4] [%],solubility [5] [µM],Vd [6] [L/kg],bioavailability [7] [%],fraction unbound [8],Vd [9] [L/kg],IC50 [10] [µM],fraction unbound [11],logD [12],IC50 [13] [µM],microsomal CLint [15] [µL/min/mg],microsomal CLint [19] [µL/min/mg],IC50 ([3]; read-out: IC50) [µM],also measured
CN(C)C(=O)[C@@H]1CCCC[C@H]1C(=O)NCC#N,,3.7,,,> 4600,,,,,9.82,,< 0.5,0.257,< 2,5.1,> 40,Ratio IC50 [25]: 14
N#CC1(NC(=O)[C@@H]2CCCC[C@H]2C(=O)N2CCc3oc4ccccc4c3C2)CC1,,,,,580,,0,,,,,3,0.025,> 350,,,fraction unbound [26]: 0.12
CN1CCN(C(=O)[C@@H]2CCCC[C@H]2C(=O)NCC#N)CC1,,2.07,,,3560,,,,,7.63,,-0.1,0.037,,7.9,> 40,hepatocyte CLint [24]: < 2 µL/min/1e6 cells

# These reach a lower IC50 [13]. Values come first.
fraction unbound [1],IC50 [2] [µM],IC50 [3],bioavailability [4] [%],solubility [5] [µM],Vd [6] [L/kg],bioavailability [7] [%],fraction unbound [8],Vd [9] [L/kg],IC50 [10] [µM],fraction unbound [11],logD [12],IC50 [13] [µM],microsomal CLint [15] [µL/min/mg],microsomal CLint [19] [µL/min/mg],IC50 ([3]; read-out: IC50) [µM],Structure (SMILES),also measured
0.42,> 4,Not Active,59,1500,0.9,12,0.38,1.6,> 2.9,0.33,2.1,0.001,,,,N#CC1(NC(=O)[C@@H]2CCCC[C@H]2C(=O)N2CCc3[nH]c4ncccc4c3C2)CC1,
0.17,> 4,Not Active,65,,1.7,28,0.22,2.3,> 2.9,0.17,2.7,< 0.001,67,16,,COc1cccc2c3c([nH]c12)CCN(C(=O)[C@@H]1CCCC[C@H]1C(=O)NC1(C#N)CC1)C3,clearance [14]: 53 mL/min/kg; half-life [16]: 1 h; IC50 [17]: 0.0008 µM; inhibition [18]: Active; clearance [20]: 10 mL/min/kg; hepatocyte CLint [21]: 2.5 µL/min/1e6 cells; half-life [22]: 1.5 h; hepatocyte CLint [23]: 5.3 µL/min/1e6 cells
0.16,> 4,,82,580,1.2,3.8,0.13,2.3,3.52,0.14,3,< 0.001,> 250,41,> 40,N#CC1(NC(=O)[C@@H]2CCCC[C@H]2C(=O)N2CCc3[nH]c4ccc(F)cc4c3C2)CC1,clearance [14]: 63 mL/min/kg; half-life [16]: 0.6 h; hepatocyte CLint [24]: 126 µL/min/1e6 cells; clearance [20]: 10 mL/min/kg; hepatocyte CLint [21]: 6.7 µL/min/1e6 cells; half-life [22]: 1.8 h; hepatocyte CLint [23]: < 2.5 µL/min/1e6 cells
,> 4,Not Active,,910,,8.2,,,> 2.9,,2.7,0.001,143,26,,N#CC1(NC(=O)[C@@H]2CCCC[C@H]2C(=O)N2CCc3[nH]c4ccccc4c3C2)CC1,fraction unbound [26]: 0.23
